The conditions of data set [1]: humans, intravenous injection; cited from earlier work.
Data set [2] concerns atraumatic rat model of shoulder arthrofibrosis. In words: Histological assessment of rat shoulder joints. In kind it is in vivo, Sprague Dawley rats. In a few lines:
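Female Sprague Dawley rats with contracted shoulders receiving intraarticular doses (repeated 2 μg/kg injections or saline; or single 10 μg/kg microparticles or unloaded particles at equivalent PLGA mass) from remobilization. Joints fixed and decalcified at 14 or 56 days; coronal sections stained with H&E, Masson's Trichrome, Safranin O. Immune activation scored on H&E; axillary pouch thickness measured; n=5; mean ± STDev; ANOVA.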

Data set [3] has as its system mouse models of myocardial infarction. The conditions noted are these: cited from earlier work.
Data set [4] can be described thus: Pharmacokinetics and biodistribution of ^125I-RLX after intraarticular injection. Also on record: species or system Sprague Dawley rats. Conditions: rat, in vivo.
Data set [5] is described as follows: Circular dichroism of RLX secondary structure. The class given is physicochemical.
The conditions of data set [6]: cited from earlier work.

This is an account of results in publication PMC9948766 (Science translational medicine, 2022).

Like-named read-outs stand apart in the source and are kept apart here. Bounds are passed on as bounds.

For the substance human relaxin-2 [RLX], in data set [1], the half-life is 1.6 h. Also, the “inflammatory infiltrate, histological scoring” value in data set [2] (14 days post-treatment, n=5) was “negligible inflammation”. Also, the joint architecture entry in data set [2] (56 days after remobilization, H&E, Masson's Trichrome) was “restored delineation of the humeral head and glenoid surface, absence of fibrotic adhesions”. In addition, the “inflammatory infiltrate, histological scoring” value in data set [2] (56 days post-treatment, n=5) is “negligible inflammation”. Further, the “synovial membrane thickness in the axillary pouch” value in data set [2] (56 days, n=5) is recorded as “restoration to baseline values”. The “bioactive average plasma exposure concentration, Cavg” value in data set [3] was 20 to 40 ng/mL. In data set [4], the CL is 20.6 (15.1, 31.8) (mL/kg)·hr; the “average plasma exposure, Cavg” value was 2.05 ng/mL/h; the “clearance at the time of dose re-administration” value is listed as over 99%; the “maximum plasma exposure, Cmax” value is 16 ng/mL. In data set [4], the t1/2-α is 0.954 (0.852, 1.15) h and the “t1/2-α (effective synovial half-life)” value is reported as 0.305 (0.280, 0.346) h. The “alpha helical structure (CD) after encapsulation processing” value in data set [5] (after organic solvents, mechanical and thermal forces of encapsulation) is reported as “maintenance of the alpha helical structure”. The “alpha helical structure (CD, negative peaks at 208 and 222 nm) after extended incubation” value in data set [5] (long-term incubation at 37 °C) is reported as “maintenance of the alpha helical structure”. The toxicological profile result in data set [6] (acute heart failure, 30 μg/kg/day continuous IV infusion over 48 hr) is “favorable toxicological profile”. Further, in data set [6] (induction of labor, 75μg/kg/day continuous IV infusion over 24 hr), the toxicological profile entry is listed as “favorable toxicological profile”.
